# Tests used:
# [1] = Chemical stability assessed as half life of hydrolysis at pH 1; type: physicochemical; conditions: buffer
# [2] = Antimetastatic activity against Brown Norwegian rat bearing BN472 tumor assessed as reduction of axillary lymph node weight at 1 mg/kg, ip administered once daily after 4 days of tumor transplantation for 17 to 18 days relative to control; type: functional; parameters: scale not given: the % may be the effect or the level left; conditions: route intraperitoneal
# Summary of the method: (§1)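 BN472 breast tumours implanted orthotopically in rats and left to grow three days. From day 4, compounds were given i.p. daily for 17–18 days at 0.1 or 1 mg/kg. Controls received vehicle i.p. only. Lung foci were counted and axillary lymph nodes weighed at the end of treatment. Groups were compared with control at an unadjusted significance level of P 0.05.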
# [3] = Antitumor activity against Brown Norwegian rat bearing BN472 tumor assessed as reduction of tumor weight at 1 mg/kg, ip administered once daily after 4 days of tumor transplantation for 17 to 18 days relative to control; type: functional; parameters: scale not given: the % may be the effect or the level left; conditions: route intraperitoneal
# Summary of the method: (§2)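 Rats bearing orthotopic BN472 breast tumours (grown three days) were dosed i.p. daily from day 4 for 17–18 days at 0.1 or 1 mg/kg. Vehicle-only i.p. controls were included. Tumour size and tumour weight were measured at the end of the treatment period and compared with controls.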
# [4] = target: Urokinase-type plasminogen activator (Homo sapiens, UniProt P00749)
# [5] = target: Plasminogen (Homo sapiens, UniProt P00747); test: Inhibition of human plasmin
# Chain of Plasminogen (Homo sapiens, UniProt P00747) (P00747 97-580 limits assumed): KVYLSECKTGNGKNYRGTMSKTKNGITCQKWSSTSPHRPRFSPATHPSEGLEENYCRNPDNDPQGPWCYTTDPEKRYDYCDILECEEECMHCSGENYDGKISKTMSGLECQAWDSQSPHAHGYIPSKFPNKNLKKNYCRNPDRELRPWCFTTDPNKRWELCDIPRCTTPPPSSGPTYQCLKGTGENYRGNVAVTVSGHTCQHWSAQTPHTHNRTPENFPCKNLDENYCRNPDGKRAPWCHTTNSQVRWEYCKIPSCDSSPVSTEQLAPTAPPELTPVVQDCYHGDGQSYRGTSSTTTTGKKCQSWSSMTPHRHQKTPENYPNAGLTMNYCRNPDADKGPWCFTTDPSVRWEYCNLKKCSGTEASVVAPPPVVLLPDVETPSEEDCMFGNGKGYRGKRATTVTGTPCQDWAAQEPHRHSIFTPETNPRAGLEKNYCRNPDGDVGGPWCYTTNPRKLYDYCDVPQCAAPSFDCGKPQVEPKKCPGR
# Chain of Plasminogen (Homo sapiens, UniProt P00747) (P00747 581-810 limits assumed): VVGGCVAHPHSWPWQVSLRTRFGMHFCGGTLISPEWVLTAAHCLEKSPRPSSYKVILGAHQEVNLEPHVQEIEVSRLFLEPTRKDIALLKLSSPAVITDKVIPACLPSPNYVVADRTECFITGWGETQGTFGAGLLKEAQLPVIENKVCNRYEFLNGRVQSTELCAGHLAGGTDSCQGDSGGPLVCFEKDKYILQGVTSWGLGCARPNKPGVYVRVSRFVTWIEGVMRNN
# Summary of the method: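 Plasmin from human plasma at about 5 mU was preincubated with inhibitor (0–250 µM final) for 15 min at 37 °C. Substrate was S-2366 at 580 µM in Tris pH 7.4. Initial rate was read at 405 nm, in duplicate. IC50 came from a four-parameter logistic fit.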
# [6] = tested on: Rattus norvegicus; test: Toxicity in Brown Norwegian rat bearing BN472 tumor assessed as increase in spleen weight at 0.1 mg/kg, ip administered once daily after 4 days of tumor transplantation for 17 to 18 days relative to control; type: organism-based; parameters: dose 0.1 mg/kg, route intraperitoneal; conditions: in vivo
# Summary of the method: (§3)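 Orthotopic BN472 breast tumour model in rats. Daily i.p. dosing at 0.1 or 1 mg/kg started on day 4 and ran 17–18 days, with vehicle-only i.p. controls. Side effects were assessed from body weight and the weights of several organs, compared with controls.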
# [7] = Antitumor activity against Brown Norwegian rat bearing BN472 tumor assessed as reduction of tumor size at 1 mg/kg, ip administered once daily after 4 days of tumor transplantation for 17 to 18 days relative to control; type: functional; parameters: scale not given: the % may be the effect or the level left; conditions: route intraperitoneal; summary of the method: as §2
# [8] = target: Tissue-type plasminogen activator (Homo sapiens, UniProt P00750); test: Inhibition of human recombinant tPA
# Chain of Tissue-type plasminogen activator (P00750 whole entry): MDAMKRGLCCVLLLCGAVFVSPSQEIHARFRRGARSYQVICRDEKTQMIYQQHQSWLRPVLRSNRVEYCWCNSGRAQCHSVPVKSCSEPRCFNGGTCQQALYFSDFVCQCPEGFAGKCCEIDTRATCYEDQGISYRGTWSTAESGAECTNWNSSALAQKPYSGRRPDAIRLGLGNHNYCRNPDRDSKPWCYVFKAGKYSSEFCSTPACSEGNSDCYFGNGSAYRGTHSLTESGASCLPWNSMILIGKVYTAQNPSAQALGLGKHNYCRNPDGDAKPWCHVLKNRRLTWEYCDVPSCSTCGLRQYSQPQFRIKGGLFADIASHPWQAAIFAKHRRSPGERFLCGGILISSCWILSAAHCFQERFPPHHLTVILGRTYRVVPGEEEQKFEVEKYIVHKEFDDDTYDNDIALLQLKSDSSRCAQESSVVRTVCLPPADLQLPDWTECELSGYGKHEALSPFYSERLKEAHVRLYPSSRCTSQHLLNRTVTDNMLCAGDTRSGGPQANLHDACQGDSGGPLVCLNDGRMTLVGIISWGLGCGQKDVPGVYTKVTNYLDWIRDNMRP
# [9] = Antitumor activity aganist Brown Norwegian rat bearing BN472 tumor assessed as reduction of tumor size at 0.1 mg/kg, ip administered once daily after 4 days of tumor transplantation for 17 to 18 days relative to control; type: functional; parameters: scale not given: the % may be the effect or the level left; conditions: route intraperitoneal; summary of the method: as §2
# [10] = Antimetastatic activity against Brown Norwegian rat bearing BN472 tumor assessed as decrease in number of lung foci at 0.1 mg/kg, ip administered once daily after 4 days of tumor transplantation for 17 to 18 days relative to control; type: functional; parameters: scale not given: the % may be the effect or the level left; conditions: route intraperitoneal; summary of the method: as §1
# [11] = Antimetastatic activity against Brown Norwegian rat bearing BN472 tumor assessed as reduction of interpectoral lymph node weight at 0.1 mg/kg, ip administered once daily after 4 days of tumor transplantation for 17 to 18 days relative to control; type: functional; parameters: scale not given: the % may be the effect or the level left; conditions: route intraperitoneal
# [12] = target: Plasminogen (Mus musculus, UniProt P20918); test: Inhibition of mouse plasmin
# Chain of Plasminogen (Mus musculus, UniProt P20918) (P20918 98-581 limits assumed): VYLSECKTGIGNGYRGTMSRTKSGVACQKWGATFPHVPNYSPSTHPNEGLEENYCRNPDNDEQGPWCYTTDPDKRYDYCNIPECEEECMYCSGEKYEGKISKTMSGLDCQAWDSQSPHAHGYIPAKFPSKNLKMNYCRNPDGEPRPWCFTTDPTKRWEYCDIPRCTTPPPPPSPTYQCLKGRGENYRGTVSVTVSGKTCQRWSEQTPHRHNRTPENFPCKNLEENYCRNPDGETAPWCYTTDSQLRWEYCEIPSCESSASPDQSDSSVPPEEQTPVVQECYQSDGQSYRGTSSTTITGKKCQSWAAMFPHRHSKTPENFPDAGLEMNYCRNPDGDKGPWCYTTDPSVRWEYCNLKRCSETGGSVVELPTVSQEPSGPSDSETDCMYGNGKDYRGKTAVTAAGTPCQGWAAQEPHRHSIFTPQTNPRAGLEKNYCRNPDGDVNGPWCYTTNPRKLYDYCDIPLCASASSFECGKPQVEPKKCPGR
# Chain of Plasminogen (Mus musculus, UniProt P20918) (P20918 582-812 limits assumed): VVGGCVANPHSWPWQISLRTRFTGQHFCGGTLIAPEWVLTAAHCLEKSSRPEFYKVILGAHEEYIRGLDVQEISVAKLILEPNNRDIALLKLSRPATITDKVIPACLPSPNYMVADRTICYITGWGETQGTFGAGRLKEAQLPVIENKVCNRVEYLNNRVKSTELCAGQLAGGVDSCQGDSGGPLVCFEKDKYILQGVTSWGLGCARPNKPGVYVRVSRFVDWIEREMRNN
# [13] = Antimetastatic activity against Brown Norwegian rat bearing BN472 tumor assessed as decrease in number of lung foci at 1 mg/kg, ip administered once daily after 4 days of tumor transplantation for 17 to 18 days relative to control; type: functional; parameters: scale not given: the % may be the effect or the level left; conditions: route intraperitoneal; summary of the method: as §1
# [14] = Antimetastatic activity against Brown Norwegian rat bearing BN472 tumor assessed as reduction of axillary lymph node weight at 0.1 mg/kg, ip administered once daily after 4 days of tumor transplantation for 17 to 18 days relative to control; type: functional; parameters: scale not given: the % may be the effect or the level left; conditions: route intraperitoneal; summary of the method: as §1
# [15] = target: Urokinase-type plasminogen activator (Mus musculus, UniProt P06869); test: Inhibition of mouse uPA
# Chain of Urokinase-type plasminogen activator (Mus musculus, UniProt P06869) (P06869 21-178 limits assumed): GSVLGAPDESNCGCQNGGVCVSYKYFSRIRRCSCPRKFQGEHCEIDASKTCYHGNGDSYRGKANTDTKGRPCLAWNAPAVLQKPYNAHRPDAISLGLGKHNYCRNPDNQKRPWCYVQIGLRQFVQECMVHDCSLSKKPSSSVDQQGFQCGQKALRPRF
# Chain of Urokinase-type plasminogen activator (Mus musculus, UniProt P06869) (P06869 180-433 limits assumed): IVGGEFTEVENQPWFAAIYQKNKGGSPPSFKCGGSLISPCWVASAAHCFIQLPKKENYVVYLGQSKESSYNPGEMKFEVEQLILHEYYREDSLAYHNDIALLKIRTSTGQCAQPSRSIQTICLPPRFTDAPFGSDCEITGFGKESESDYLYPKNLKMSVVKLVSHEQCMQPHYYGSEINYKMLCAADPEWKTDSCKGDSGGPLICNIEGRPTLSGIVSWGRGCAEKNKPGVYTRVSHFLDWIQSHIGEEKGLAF
# [16] = tested on: Rattus norvegicus; test: Toxicity in Brown Norwegian rat bearing BN472 tumor assessed as increase in uterus weight at 1 mg/kg, ip administered once daily after 4 days of tumor transplantation for 17 to 18 days relative to control; type: organism-based; parameters: dose 1 mg/kg, route intraperitoneal; conditions: in vivo; summary of the method: as §3
# [17] = tested on: Rattus norvegicus; test: Toxicity in Brown Norwegian rat bearing BN472 tumor assessed as increase in kidney weight at 1 mg/kg, ip administered once daily after 4 days of tumor transplantation for 17 to 18 days relative to control; type: organism-based; parameters: dose 1 mg/kg, route intraperitoneal; conditions: in vivo; summary of the method: as §3
# [18] = Stability in human plasma after 3 hrs; type: ADME, cell-free; conditions: read-out: Stability
# Summary of the method: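 Compound was added from 10 mM DMSO stock to human plasma at 200 µM final and shaken at 37 °C for up to 24 h. Aliquots were quenched in methanol and centrifuged. The supernatant was diluted with internal standard and analysed by LC/MS/MS in triplicate. Result is given as % parent compound remaining.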
# [19] = tested on: Rattus norvegicus; test: (§4) Toxicity in Brown Norwegian rat bearing BN472 tumor assessed as decrease in adrenal weight at 0.1 mg/kg, ip administered once daily after 4 days of tumor transplantation for 17 to 18 days relative to control; type: organism-based; parameters: dose 0.1 mg/kg, route intraperitoneal; scale not given: the % may be the effect or the level left; conditions: in vivo; summary of the method: as §3
# [20] = target: Coagulation factor X (Homo sapiens, UniProt P00742); test: Inhibition of factor 10a
# Chain of Coagulation factor X (P00742 41-179 limits assumed): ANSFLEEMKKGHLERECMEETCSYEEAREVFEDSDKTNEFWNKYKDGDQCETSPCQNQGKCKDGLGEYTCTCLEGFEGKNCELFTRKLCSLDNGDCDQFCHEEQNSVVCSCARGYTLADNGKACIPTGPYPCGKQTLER
# Chain of Coagulation factor X (P00742 235-488 limits assumed): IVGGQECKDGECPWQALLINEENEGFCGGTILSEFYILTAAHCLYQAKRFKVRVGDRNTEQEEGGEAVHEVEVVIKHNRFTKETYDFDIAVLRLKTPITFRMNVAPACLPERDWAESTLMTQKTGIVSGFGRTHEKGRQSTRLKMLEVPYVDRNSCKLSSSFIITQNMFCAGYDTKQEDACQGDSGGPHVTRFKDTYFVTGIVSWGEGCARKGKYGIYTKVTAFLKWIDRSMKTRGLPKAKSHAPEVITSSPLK
# Summary of the method: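 Human factor Xa (FX activated with Russell's viper venom) at about 5 mU was preincubated with inhibitor (0–250 µM final) for 15 min at 37 °C. […] IC50 came from a four-parameter logistic fit.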
# [21] = tested on: Rattus norvegicus; test: Toxicity in Brown Norwegian rat bearing BN472 tumor assessed as effect on body weight at 0.1 mg/kg, ip administered once daily after 4 days of tumor transplantation for 17 to 18 days relative to control; type: organism-based; parameters: dose 0.1 mg/kg, route intraperitoneal; conditions: in vivo; summary of the method: as §3
# [22] = Chemical stability assessed as half life of hydrolysis at pH 7.4; type: physicochemical; conditions: buffer
# [23] = tested on: Rattus norvegicus; test: Toxicity in Brown Norwegian rat bearing BN472 tumor assessed as increase in kidney weight at 0.1 mg/kg, ip administered once daily after 4 days of tumor transplantation for 17 to 18 days relative to control; type: organism-based; parameters: dose 0.1 mg/kg, route intraperitoneal; conditions: in vivo; summary of the method: as §3
# [24] = Antitumor activity aganist Brown Norwegian rat bearing BN472 tumor assessed as reduction of tumor weight at 0.1 mg/kg, ip administered once daily after 4 days of tumor transplantation for 17 to 18 days relative to control; type: functional; parameters: scale not given: the % may be the effect or the level left; conditions: route intraperitoneal; summary of the method: as §2
# [25] = Distribution coefficient, log D in octanol and phosphate buffer saline at pH 7.4; type: physicochemical; conditions: octanol/phosphate buffered saline
# Summary of the method: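 A 10 mM DMSO stock was added to a 1:1 octanol/PBS pH 7.4 mixture. Measured in duplicate.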
# [26] = tested on: Rattus norvegicus; test: as §4; type: organism-based; parameters: dose 0.1 mg/kg, route intraperitoneal; scale not given: the % may be the effect or the level left; conditions: in vivo; summary of the method: as §3; remark: listed apart in the source
# [27] = Apparent solubility in phosphate buffered saline at pH 7.4 after 2 hrs; type: ADME
# Summary of the method: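 Compounds were serially diluted from 10 mM DMSO stock into PBS pH 7.4 (2% DMSO final), giving 1–200 µM final at eight concentrations, in duplicate. Incubation was 2 h at 37 °C. Solubility was taken as the onset of increased absorbance at 620 nm.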
# [28] = tested on: Rattus norvegicus; test: Toxicity in Brown Norwegian rat bearing BN472 tumor assessed as effect on body weight at 1 mg/kg, ip administered once daily after 4 days of tumor transplantation for 17 to 18 days relative to control; type: organism-based; parameters: dose 1 mg/kg, route intraperitoneal; conditions: in vivo; summary of the method: as §3
# [29] = tested on: Rattus norvegicus; test: Toxicity in Brown Norwegian rat bearing BN472 tumor assessed as increase in lung weight at 0.1 mg/kg, ip administered once daily after 4 days of tumor transplantation for 17 to 18 days relative to control; type: organism-based; parameters: dose 0.1 mg/kg, route intraperitoneal; conditions: in vivo; summary of the method: as §3
# [30] = target: Prothrombin (Mus musculus, UniProt P19221); test: Inhibition of mouse thrombin
smiles,measurement,setting,value
COC(=O)NC(Cc1ccc(NC(=N)N)cc1)P(=O)(Oc1ccc(NC(C)=O)cc1)Oc1ccc(NC(C)=O)cc1 (stereo not given),half-life,[1],35 h
same,Activity,[2],73%
same,Activity,[3],17%
same,Kapp,[4],1e+06 M⁻¹ s⁻¹
same,IC50,[5],2.8 µM
same,Activity,[6],3%
same,Activity,[7],18%
same,IC50,[8],6.1 µM
same,Activity,[9],10%
same,Activity,[10],42%
same,Activity,[11],3%
same,IC50,[12],4.8 µM
same,Activity,[13],70%
same,Activity,[14],49%
same,IC50,[15],0.008 µM
same,Activity,[16],33%
same,Activity,[17],3%
same,remaining at 3 h,[18],81%
same,Activity,[19],2%
same,IC50,[20],30 µM
same,Activity,[21],163.5 g
same,half-life,[22],64 h
same,Activity,[23],7%
same,Activity,[24],15%
same,logD,[25],-0.08
same,Activity,[26],5%
same,solubility at 2 h,[27],> 200 µM
same,Activity,[28],170.5 g
same,Activity,[29],18%
same,IC50,[30],4.5 µM

# Reference: ChEMBL document CHEMBL1138351, “Small, potent, and selective diaryl phosphonate inhibitors for urokinase-type plasminogen activator with in vivo antimetastatic properties” (J Med Chem, 2007)
